Source: ChEMBL document CHEMBL3244254, “Hypolipidemic activity of 5-aryl-3-methylvaleric acid derivatives” (J Med Chem, 1977)

Columns and labels:
[1] = system: Rattus norvegicus; test: Hypolipidemic activity in intact normal CD rat assessed as reduction in serum cholesterol level at 0.43 mmol/kg/day administered through diet for 5 days measured on day 6; type: functional
Method in brief: (§1)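 Male CD rats, 300–380 g, housed in pairs, 12-h light/dark, free access to food and water. Test agent mixed into ground chow at 0.2%; controls got plain ground chow; 8 rats per group. Body weight and group food intake recorded. Fed 5 days, anesthetized on day 6, blood collected, serum total cholesterol or triglyceride measured. Expressed as % reduction vs concurrent controls, Student's t test p ≤ 0.05.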

[2] = system: Rattus norvegicus; test: Hypolipidemic activity in intact normal CD rat assessed as reduction in serum triglyceride level at 0.43 mmol/kg/day administered through diet for 5 days measured on day 6; type: functional; method in brief: as §1
[3] = target: T1, 3-hydroxy-3-methylglutaryl-coenzyme A reductase (Rattus norvegicus, UniProt P51639); test: Inhibition of HMG-coA reductase in CD rat liver microsomal-cytosol fraction assessed as inhibition of total lipid synthesis using [2-14C]acetate as substrate after 90 mins by scintillation counting analysis
T1 sequence (P51639 whole entry): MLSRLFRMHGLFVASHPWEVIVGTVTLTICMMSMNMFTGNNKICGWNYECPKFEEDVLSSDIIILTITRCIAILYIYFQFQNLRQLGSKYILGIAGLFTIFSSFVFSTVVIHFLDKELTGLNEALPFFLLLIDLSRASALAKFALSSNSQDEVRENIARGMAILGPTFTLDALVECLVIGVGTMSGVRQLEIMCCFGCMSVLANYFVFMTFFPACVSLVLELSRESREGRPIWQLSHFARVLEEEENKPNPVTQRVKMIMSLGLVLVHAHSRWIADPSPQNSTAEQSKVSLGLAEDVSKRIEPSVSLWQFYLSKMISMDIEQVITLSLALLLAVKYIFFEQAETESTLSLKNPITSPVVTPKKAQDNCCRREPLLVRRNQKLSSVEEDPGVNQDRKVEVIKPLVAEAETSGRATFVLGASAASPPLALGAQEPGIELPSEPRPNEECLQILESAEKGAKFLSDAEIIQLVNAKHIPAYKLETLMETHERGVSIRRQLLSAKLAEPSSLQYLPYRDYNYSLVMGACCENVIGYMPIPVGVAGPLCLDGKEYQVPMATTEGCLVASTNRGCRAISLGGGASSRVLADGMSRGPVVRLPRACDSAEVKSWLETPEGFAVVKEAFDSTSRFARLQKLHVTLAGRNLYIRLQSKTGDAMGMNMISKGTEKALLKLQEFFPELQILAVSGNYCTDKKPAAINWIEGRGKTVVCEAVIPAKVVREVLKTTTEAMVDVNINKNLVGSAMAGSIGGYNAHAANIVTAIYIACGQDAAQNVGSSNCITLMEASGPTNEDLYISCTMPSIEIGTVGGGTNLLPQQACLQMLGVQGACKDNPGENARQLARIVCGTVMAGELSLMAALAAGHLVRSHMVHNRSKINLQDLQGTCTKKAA
Method in brief: (§2)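 Male CD rats, 150–200 g, housed singly 5 days on chow with 2% DEAE-cellulose, killed by cervical dislocation. Liver microsomal-cytosol fraction as enzyme source, [2-14C]acetate substrate, 90 min at 37 °C. Compounds added in Me2SO, at least four concentrations, duplicates. Lipid extract counted by scintillation (dpm). Heat-inactivated fraction corrects for nonenzymatic incorporation. Fractions are total lipid, nonsaponifiable lipid and fatty acid. IC50 is molar concentration giving 50% inhibition.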

[4] = target: T1, 3-hydroxy-3-methylglutaryl-coenzyme A reductase; test: Inhibition of HMG-coA reductase in CD rat liver microsomal-cytosol fraction assessed as inhibition of nonsaponifiable lipid synthesis using [2-14C]acetate as substrate after 90 mins by scintillation counting analysis; method in brief: as §2
[5] = system: Rattus norvegicus; test: Hypolipidemic activity in intact normal CD rat assessed as reduction in serum cholesterol level at 0.38 mmol/kg/day administered through diet for 5 days measured on day 6; type: functional; method in brief: as §1
[6] = system: Rattus norvegicus; test: Hypolipidemic activity in intact normal CD rat assessed as reduction in serum triglyceride level at 0.38 mmol/kg/day administered through diet for 5 days measured on day 6; type: functional; method in brief: as §1
[7] = system: Rattus norvegicus; test: Hypolipidemic activity in intact normal CD rat assessed as reduction in serum cholesterol level at 0.45 mmol/kg/day administered through diet for 5 days measured on day 6; type: functional; method in brief: as §1
[8] = system: Rattus norvegicus; test: Hypolipidemic activity in intact normal CD rat assessed as reduction in serum triglyceride level at 0.45 mmol/kg/day administered through diet for 5 days measured on day 6; type: functional; method in brief: as §1
[9] = system: Rattus norvegicus; test: Hypolipidemic activity in intact normal CD rat assessed as reduction in serum cholesterol level at 0.36 mmol/kg/day administered through diet for 5 days measured on day 6; type: functional; method in brief: as §1
[10] = system: Rattus norvegicus; test: Hypolipidemic activity in intact normal CD rat assessed as reduction in serum triglyceride level at 0.36 mmol/kg/day administered through diet for 5 days measured on day 6; type: functional; method in brief: as §1
[11] = system: Rattus norvegicus; test: Hypolipidemic activity in intact normal CD rat assessed as reduction in serum cholesterol level at 0.41 mmol/kg/day administered through diet for 5 days measured on day 6; type: functional; method in brief: as §1
[12] = system: Rattus norvegicus; test: Hypolipidemic activity in intact normal CD rat assessed as reduction in serum triglyceride level at 0.41 mmol/kg/day administered through diet for 5 days measured on day 6; type: functional; method in brief: as §1
[13] = system: Rattus norvegicus; test: Hypolipidemic activity in intact normal CD rat assessed as reduction in serum cholesterol level at 0.42 mmol/kg/day administered through diet for 5 days measured on day 6; type: functional; method in brief: as §1
[14] = system: Rattus norvegicus; test: Hypolipidemic activity in intact normal CD rat assessed as reduction in serum triglyceride level at 0.42 mmol/kg/day administered through diet for 5 days measured on day 6; type: functional; method in brief: as §1
[15] = system: Rattus norvegicus; test: Hypolipidemic activity in intact normal CD rat assessed as reduction in serum cholesterol level at 0.40 mmol/kg/day administered through diet for 5 days measured on day 6; type: functional; method in brief: as §1
[16] = system: Rattus norvegicus; test: Hypolipidemic activity in intact normal CD rat assessed as reduction in serum triglyceride level at 0.40 mmol/kg/day administered through diet for 5 days measured on day 6; type: functional; method in brief: as §1
[17] = system: Rattus norvegicus; test: Hypolipidemic activity in intact normal CD rat assessed as reduction in serum cholesterol level at 0.51 mmol/kg/day administered through diet for 5 days measured on day 6; type: functional; method in brief: as §1
[18] = system: Rattus norvegicus; test: Hypolipidemic activity in intact normal CD rat assessed as reduction in serum triglyceride level at 0.51 mmol/kg/day administered through diet for 5 days measured on day 6; type: functional; method in brief: as §1
[19] = system: Rattus norvegicus; test: Hypolipidemic activity in intact normal CD rat assessed as reduction in serum cholesterol level at 0.39 mmol/kg/day administered through diet for 5 days measured on day 6; type: functional; method in brief: as §1
[20] = system: Rattus norvegicus; test: Hypolipidemic activity in intact normal CD rat assessed as reduction in serum triglyceride level at 0.39 mmol/kg/day administered through diet for 5 days measured on day 6; type: functional; method in brief: as §1

Row | IC50 [3] | IC50 [4] | SMILES | further results
1 | 810 µM | 360 µM | CC(CCc1ccc2oc3ccccc3c2c1)CC(=O)O (stereo unspecified) | inhibition in vivo at 430 µmol/kg [1]: 26%; inhibition in vivo at 430 µmol/kg [2]: ≥ 36%
2 | 570 µM | 240 µM | CC(CC(=O)O)CC(=O)c1ccc(Sc2ccccc2)cc1 (stereo unspecified) | inhibition in vivo at 380 µmol/kg [5]: 16%; inhibition in vivo at 380 µmol/kg [6]: ≥ 36%
3 | 20 µM | 2 µM | CC(CCc1ccc(-c2ccccc2)cc1)CC(=O)O (stereo unspecified) | inhibition in vivo at 450 µmol/kg [7]: 16%; inhibition in vivo at 450 µmol/kg [8]: 26%
4 | 50 µM | 80 µM | CC(CCc1ccc2c(c1)-c1ccccc1S2(=O)=O)CC(=O)O (stereo unspecified) | inhibition in vivo at 360 µmol/kg [9]: 16%; inhibition in vivo at 360 µmol/kg [10]: ≥ 36%
5 | 260 µM | 110 µM | CC(CC(=O)O)CC(=O)c1ccc2oc3ccccc3c2c1 (stereo unspecified) | inhibition in vivo at 410 µmol/kg [11]: 0%; inhibition in vivo at 410 µmol/kg [12]: 26%
6 | 30 µM | 20 µM | CC(CCc1ccc(Oc2ccccc2)cc1)CC(=O)O (stereo unspecified) | inhibition in vivo at 420 µmol/kg [13]: 26%; inhibition in vivo at 420 µmol/kg [14]: ≥ 36%
7 | 190 µM | 70 µM | CC(CCc1ccc2sc3ccccc3c2c1)CC(=O)O (stereo unspecified) | inhibition in vivo at 430 µmol/kg [1]: 0%; inhibition in vivo at 430 µmol/kg [2]: ≥ 36%
8 | 310 µM | 160 µM | CC(CC(=O)O)CC(=O)c1ccc2sc3ccccc3c2c1 (stereo unspecified) | inhibition in vivo at 380 µmol/kg [5]: 16%; inhibition in vivo at 380 µmol/kg [6]: 26%
9 | 850 µM | 290 µM | CC(CC(=O)O)CC(=O)c1ccc(Oc2ccccc2)cc1 (stereo unspecified) | inhibition in vivo at 400 µmol/kg [15]: 16%; inhibition in vivo at 400 µmol/kg [16]: ≥ 36%
10 | 630 µM | 860 µM | CC(C)(Oc1ccc(Cl)cc1)C(=O)O | inhibition in vivo at 510 µmol/kg [17]: 26%; inhibition in vivo at 510 µmol/kg [18]: 26%
11 | 70 µM | 40 µM | CC(CCc1ccc(S(=O)(=O)c2ccccc2)cc1)CC(=O)O (stereo unspecified) | inhibition in vivo at 360 µmol/kg [9]: 45%; inhibition in vivo at 360 µmol/kg [10]: 60%
12 | 60 µM | 30 µM | CC(CC(=O)O)CC(=O)c1ccc2c(c1)CCc1ccccc1-2 (stereo unspecified) | inhibition in vivo at 390 µmol/kg [19]: 0%; inhibition in vivo at 390 µmol/kg [20]: ≥ 36%
13 | 40 µM | 20 µM | CC(CCc1ccc(Sc2ccccc2)cc1)CC(=O)O (stereo unspecified) | inhibition in vivo at 400 µmol/kg [15]: 26%; inhibition in vivo at 400 µmol/kg [16]: ≥ 36%
14 | 180 µM | 70 µM | CC(CC(=O)O)CC(=O)c1ccc(-c2ccccc2)cc1 (stereo unspecified) | inhibition in vivo at 430 µmol/kg [1]: 26%; inhibition in vivo at 430 µmol/kg [2]: 16%
